ChEMBL document CHEMBL1154198, “Chemical genetics of Plasmodium falciparum” (Nature, 2010)

Columns and labels:
Plasmodium falciparum [1] = experiment: ST_JUDE: Plasmodium falciparum 3D7 EC50 (uM) as measured by SYBR green dye; type: functional, organism-based
Plasmodium falciparum [2] = experiment: ST_JUDE: Plasmodium falciparum K1 EC50 (uM) as measured by SYBR green dye; type: functional, organism-based
Plasmodium falciparum [3] = experiment: ST_JUDE: Cytotoxicity against Plasmodium falciparum 3D7; type: functional, organism-based
In short: (§1)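 Asexual P. falciparum grown in human erythrocytes, exposed to compounds for 72 h, and growth read as the DNA quantity in treated versus control cultures. Dose-response run at 12 concentrations from 10 μM to 5 nM.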

Plasmodium falciparum [4] = experiment: ST_JUDE: Cytotoxicity against Plasmodium falciparum K1; type: functional, organism-based; in short: as §1
Plasmodium falciparum [5] = experiment: ST_JUDE: Cytotoxicity against Plasmodium falciparum V1/S; type: functional, organism-based
Toxoplasma gondii = experiment: ST_JUDE: Growth inhibition of to Toxoplasma gondii, in human U-2OS cells, as measured by luciferase.; type: functional, organism-based; conditions: RH, U2OS
In short: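 T. gondii parasites engineered to express luciferase; drug sensitivity read by luminescence.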

Trypanosoma brucei = experiment: ST_JUDE: Cytotoxicity using luciferase to measure ATP as an indicator of the viability of Trypanosoma brucei; type: functional, organism-based
Leishmania major = experiment: ST_JUDE: Cytotoxicity using Alamar Blue to measure viability of Leishmania major; type: functional, organism-based
In short: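 L. major promastigotes; drug susceptibility read with Alamar Blue.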

[6] = ST_JUDE: Cytotoxicity using luciferase to measure ATP as an indicator of the viability of human foreskin fibroblast cells (BJ); type: toxicity, cell-based
[7] = ST_JUDE: Cytotoxicity using luciferase to measure ATP as an indicator of the viability of human epithelial hepatocellular carcinoma cells (HepG2); type: toxicity, cell-based
[8] = ST_JUDE: Cytotoxicity using luciferase to measure ATP as an indicator of the viability of human epithelial embryonic kidney cells (HEK293); type: toxicity, cell-based
[9] = ST_JUDE: Cytotoxicity using luciferase to measure ATP as an indicator of the viability of human Burkitt''s lymphoma lymphoblast cells (Raji); type: toxicity, cell-based
Plasmodium falciparum [10] = experiment: ST_JUDE: Cytotoxicity against Plasmodium falciparum Dd2; type: functional, organism-based
Plasmodium falciparum [11] = experiment: ST_JUDE: Cytotoxicity against Plasmodium falciparum W2; type: functional, organism-based
Plasmodium falciparum [12] = experiment: ST_JUDE: Cytotoxicity against Plasmodium falciparum SB-A6; type: functional, organism-based
Plasmodium falciparum [13] = experiment: ST_JUDE: Cytotoxicity against Plasmodium falciparum D10 transfected with yeast DHOD; type: functional, organism-based

Structure (SMILES) | EC50 (Plasmodium falciparum [1]) [nM] | EC50 (Plasmodium falciparum [2]) [nM] | EC50 (Plasmodium falciparum [3]) [nM] | EC50 (Plasmodium falciparum [4]) [nM] | EC50 (Plasmodium falciparum [5]) [nM] | EC50 (Toxoplasma gondii) [nM] | EC50 (Trypanosoma brucei) [nM] | EC50 (Leishmania major) [nM] | EC50 [6] [nM] | EC50 [7] [nM] | EC50 [8] [nM] | EC50 [9] [nM] | EC50 (Plasmodium falciparum [10]) [nM] | EC50 (Plasmodium falciparum [11]) [nM] | EC50 (Plasmodium falciparum [12]) [nM] | EC50 (Plasmodium falciparum [13]) [nM]
CCN(CC)Cc1cc(Nc2ccnc3cc(Cl)ccc23)ccc1O | 28.6 | 26.1 | 44.3 | 42.6 | 45 | > 22100 | > 38600 | > 17200 | > 40200 | > 40200 | > 40200 | > 40200 | 74.4 | 12 | 32.5 | 49.9
COc1ccc(NC(=O)C2c3ccccc3C(=O)N(C3CCCC3)C2c2cccs2)cc1 (stereo not drawn) | 979 | 1220 | 1230 | 1170 | 1020 | > 22300 | 6530 | > 17400 | > 40700 | > 40700 | > 40700 | > 40700 | 1110 | > 10500 | 1970 | 1410
CN(C)c1cc[n+](CC(=O)c2ccc(Br)cc2)cc1 | 1090 | 1500 | 1610 | 2610 | > 7920 | > 16900 | > 29600 | > 13200 | > 30800 | > 30800 | > 30800 | > 30800 | 1030 | > 7920 | > 7920 | 4300
O=[N+]([O-])c1ccc2c(c1)c1ccccc1n2Cc1ccccc1O | 1260 | 1250 | 1300 | 1070 | > 9060 | > 19300 | 24500 | > 15100 | > 35300 | > 35300 | > 35300 | 18200 |  | 3700 | 2320 | 1800
CC(C)CN1C(=O)c2ccccc2C(C(=O)Nc2cccc(C#N)c2)C1c1cccs1 (stereo not drawn) | 58.4 | 80.9 | 271 | 232 | 296 | > 25700 | 3180 | > 20100 | > 46800 | > 46800 | > 46800 | > 46800 | 161 | 196 | 351 | 366
Cc1ccc(N2C(N)=NC(N)=NC2(C)C)cc1 | 33.3 | 989 | 21.4 | 676 | > 8970 | 5710 | > 33500 | > 15000 | > 34900 | > 34900 | > 34900 | > 34900 | 2030 | 729 | 15.1 | 785
CC(C)(C)NC(=O)c1cn(C2CCCCC2)cc(C(=O)NC2CCN(Cc3ccccc3)C2)c1=O (stereo not drawn) | 658 | 4090 | 787 | 1980 | 4840 | > 15700 | 19900 | > 12300 | > 28700 | > 28700 | > 28700 | > 28700 | 507 | 2140 | 704 | 1520
CCOC(=O)c1cnc2c(OC)cccc2c1Nc1ccc(OC)c(OC)c1 | 858 | 804 | 476 | 651 | 865 | > 24700 | > 43200 | > 19300 | > 45100 | > 45100 | > 45100 | > 45100 | 676 | 2700 | > 11600 | > 11600
CC(C)CN1C(=O)c2ccccc2C(C(=O)Nc2ccc(F)c(Cl)c2)C1c1cccs1 (stereo not drawn) | 89.7 | 173 | 378 | 421 | 1680 | > 23200 | 2620 | > 18100 | > 42300 | 38100 | > 42300 | > 42300 | 421 | 152 | 1390 | 1310
